Measurements: publication PMC9064169 (ACS chemical biology, 2021)
Residue numbers refer to the chain shown, from its start. “Also recorded” adds a separate entry of the source. Like-named read-outs stand apart in the source and are kept apart here. Values belong to the compound of their own block, whether it stands above or below them.

Experiments:
[1] = cited from earlier work
zebrafish = conditions: cited from earlier work
[2] = target: T1, Arg563Ala His516Ala double mutant Nurr1 LBD (Homo sapiens, UniProt P43354, H516A/R563A); test: MST binding to Arg563Ala/His516Ala double mutant Nurr1 LBD
T1 sequence (P43354 360-595 H516A/R563A limits assumed): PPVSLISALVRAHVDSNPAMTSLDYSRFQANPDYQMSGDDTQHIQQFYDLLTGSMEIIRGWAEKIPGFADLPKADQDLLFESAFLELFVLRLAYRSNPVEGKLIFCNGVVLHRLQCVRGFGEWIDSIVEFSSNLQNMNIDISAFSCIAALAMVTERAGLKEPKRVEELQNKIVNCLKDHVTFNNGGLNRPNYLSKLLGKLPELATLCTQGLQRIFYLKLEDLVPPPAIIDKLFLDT

[3] = target: endogenous full-length Nurr1 (Mus musculus, UniProt Q06219); test: qPCR of Nurr1 target gene transcripts; assay type: cell-based; conditions: 24 h
Procedure, shortened: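 Mouse MN9D cells treated with test compound at 10 μM, or over a concentration series, for 24 h. Vehicle was DMSO. mRNA was isolated and Th and Vmat2 transcripts were measured by qPCR. Values were normalized to housekeeping gene Hprt and expressed as fold-change over DMSO-treated cells. Values are from three or more independent measurements ± SD.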

MN9D cells = test: Cytotoxicity / viability in MN9D cells; assay type: cell-based; conditions: 24 h treatment
[4] = target: T2, Arg563Ala mutant Nurr1 LBD (Homo sapiens, UniProt P43354, R563A); test: MST binding to Arg563Ala mutant Nurr1 LBD
T2 sequence (P43354 360-595 R563A limits assumed): T1 sequence (P43354 360-595 H516A/R563A limits assumed) with A157H

[5] = target: His516Ala mutant Nurr1 LBD (Homo sapiens, UniProt P43354, H516A); test: MST binding to His516Ala mutant Nurr1 LBD
[6] = Chemical stability in solution; assay type: physicochemical; conditions: observed during data acquisition; see references 26-28
[7] = target: full-length Nurr1 (NBRE response element) (Homo sapiens, UniProt P43354); test: Luciferase reporter assay, full-length receptor on NBRE response element; assay type: cell-based
[8] = target: Nurr1 ligand binding domain (LBD) (Homo sapiens, UniProt P43354); test: Microscale thermophoresis
Procedure, shortened: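 KD for the Nurr1 LBD measured by microscale thermophoresis, with 0.1% of the surfactant Pluronic F127 present. To exclude non-specific binding by aggregates, the assay was repeated at increasing Pluronic F127 concentrations. Values are from three or more independent measurements ± SD.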

LBD of RXRα = target: T3, LBD of RXRα (Homo sapiens, UniProt P19793); test: Binding to the LBD of RXRα
T3 sequence (P19793 227-458 limits assumed): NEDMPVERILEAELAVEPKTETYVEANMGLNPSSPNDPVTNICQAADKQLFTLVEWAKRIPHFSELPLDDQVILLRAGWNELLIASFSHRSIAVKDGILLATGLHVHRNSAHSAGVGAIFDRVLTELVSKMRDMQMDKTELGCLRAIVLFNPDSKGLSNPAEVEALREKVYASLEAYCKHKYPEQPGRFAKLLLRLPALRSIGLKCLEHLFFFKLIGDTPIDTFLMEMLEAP

[9] = MN9D cells, 10 μM, normalized to Hprt

Nurr1 ligand binding domain (LBD), sequence (P43354 360-595 limits assumed): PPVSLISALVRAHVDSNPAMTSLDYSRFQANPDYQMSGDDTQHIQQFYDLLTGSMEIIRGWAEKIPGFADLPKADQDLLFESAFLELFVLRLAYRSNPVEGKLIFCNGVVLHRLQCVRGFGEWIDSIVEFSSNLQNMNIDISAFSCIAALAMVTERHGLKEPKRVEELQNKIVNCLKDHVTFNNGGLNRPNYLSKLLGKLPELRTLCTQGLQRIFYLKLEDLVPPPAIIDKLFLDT
endogenous full-length Nurr1, sequence (Q06219 whole entry): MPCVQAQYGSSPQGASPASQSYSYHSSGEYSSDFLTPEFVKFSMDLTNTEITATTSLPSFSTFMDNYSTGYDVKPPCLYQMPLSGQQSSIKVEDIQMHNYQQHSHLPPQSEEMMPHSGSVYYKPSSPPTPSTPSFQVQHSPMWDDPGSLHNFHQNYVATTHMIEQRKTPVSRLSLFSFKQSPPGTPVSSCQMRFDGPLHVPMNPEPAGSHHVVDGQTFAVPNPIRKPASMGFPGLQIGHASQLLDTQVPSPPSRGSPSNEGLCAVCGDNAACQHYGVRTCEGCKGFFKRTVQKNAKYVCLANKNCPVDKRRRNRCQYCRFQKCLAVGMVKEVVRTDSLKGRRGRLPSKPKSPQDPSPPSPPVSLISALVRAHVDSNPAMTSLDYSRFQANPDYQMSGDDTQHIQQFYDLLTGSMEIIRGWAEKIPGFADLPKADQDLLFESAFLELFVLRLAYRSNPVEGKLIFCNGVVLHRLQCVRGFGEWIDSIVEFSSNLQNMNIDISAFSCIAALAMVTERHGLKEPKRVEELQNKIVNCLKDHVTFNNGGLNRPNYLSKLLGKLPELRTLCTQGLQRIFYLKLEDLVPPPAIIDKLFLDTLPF
His516Ala mutant Nurr1 LBD, sequence (P43354 360-595 H516A limits assumed): as the sequence (P43354 360-595 limits assumed) above, with H157A counted along it
full-length Nurr1 (NBRE response element), sequence (P43354 whole entry, species assumed, the tested form may be a part): as the sequence (Q06219 whole entry) above, with S131T, S134G, D354E counted along it

SMILES: Oc1cc2cc[nH]c2cc1O [DHI, 5,6-dihydroxyindole]
- Chemical stability in solution [1]: readily auto-oxidizes and polymerizes
- Expression of th and vmat2 in zebrafish (zebrafish): stimulates the expression of th and vmat2

- Binding to Arg563Ala/His516Ala double mutant relative to wildtype [2]: eliminated
- Th expression, fold-change relative to vehicle (DMSO) [3, 9]: 2.2 fold
- Vmat2 expression, fold-change relative to vehicle (DMSO) [3, 9]: 2.5 fold
- Binding to Arg563Ala mutant relative to wildtype [4]: eliminated
- Binding affinity for His516Ala mutant relative to wildtype [5]: statistically unchanged
SMILES: Brc1ccc2[nH]ccc2c1 [5-bromoindole]
- Cytotoxicity in MN9D cells (MN9D cells): somewhat toxic to cells under certain conditions (≥10 μM, 24 h)

SMILES: Nc1ccc2cc[nH]c2c1 [6-aminoindole]
- Chemical stability in solution [6]: autooxidation and polymerization in solution
- Cytotoxicity in MN9D cells (MN9D cells): significant cytotoxicity

SMILES: Oc1ccc2cc[nH]c2c1 [6-hydroxyindole]
- Chemical stability in solution [6]: autooxidation and polymerization in solution
- Cytotoxicity in MN9D cells (MN9D cells): significant cytotoxicity

- Chemical stability in solution [6]: stable
- Improvement of affinity relative to wildtype, double mutant [2]: ~ 2 fold
- Activity of Nurr1 in luciferase reporter assay (full-length receptor, NBRE) [7]: stimulates the activity of Nurr1
- Vmat2 expression, fold-change relative to vehicle (DMSO) [3, 9]: 2.4 fold
- Potency in MN9D cells compared with reference ligands ([3]; Th and Vmat2 expression): superior to that of DHI and amodiaquine
- Effect of increasing surfactant concentration on affinity for the Nurr1 LBD ([8]; MST binding assay): only has a minor effect
- Affinity for the Nurr1 LBD compared with reference ligands ([8]; in vitro and in luciferase reporter assays): comparable to DHI and amodiaquine
- Improvement of affinity relative to wildtype, Arg563Ala mutant [4]: ~ 2 fold
- Saturable binding to the LBD of RXRα (LBD of RXRα): does not exhibit saturable binding
- Improvement of affinity relative to wildtype, His516Ala mutant [5]: ~ 2 fold
SMILES: Clc1ccc2[nH]ccc2c1 [5-chloroindole]
- Cytotoxicity in MN9D cells (MN9D cells): non-cytotoxic; also recorded: not cytotoxic

- Kd [8]: 8 ± 1.5 µM
SMILES: CCN(CC)Cc1cc(Nc2ccnc3cc(Cl)ccc23)ccc1O [amodiaquine, reference compound]
